# In ChEMBL document CHEMBL5058577, “EUbOPEN Chemogenomics Library 2 (Multiplex)” (2022):
# Tested on: Fibroblast
# Assay: Multiplex assay against human fibroblast
# Format: toxicity, cell-based
# Method in brief: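 Per cents of healthy-nucleus cells form the tubulin, mitochondrial-mass and membrane-permeability phenotype values. Live cells were stained at seeding with Hoechst33342, BioTracker Green Microtubule Cytoskeleton Dye, MitoTracker Red and Annexin V Alexa Fluor 680. After compound addition they were imaged on a CQ1 microscope at 37°C and 5% CO2, and CellPathfinder machine-learning gating split them into Hoechst high-intensity objects or normal cells, normal cells into healthy, pyknosed or fragmented nuclei, and pyknosed cells into mitotic or apoptotic.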
# [1] = 12 h, 1 µM, compound concentration 1 uM, replicate 1
# [2] = 12 h, 1 µM, compound concentration 1 uM, replicate 2
# [3] = 12 h, 10 µM, compound concentration 10 uM, replicate 1
# [4] = 12 h, 10 µM, compound concentration 10 uM, replicate 2
# [5] = 24 h, 1 µM, compound concentration 1 uM, replicate 1
# [6] = 24 h, 1 µM, compound concentration 1 uM, replicate 2
# [7] = 24 h, 10 µM, compound concentration 10 uM, replicate 1
# [8] = 24 h, 10 µM, compound concentration 10 uM, replicate 2
# [9] = 48 h, 1 µM, compound concentration 1 uM, replicate 1
# [10] = 48 h, 1 µM, compound concentration 1 uM, replicate 2
# [11] = 48 h, 10 µM, compound concentration 10 uM, replicate 1
# [12] = 48 h, 10 µM, compound concentration 10 uM, replicate 2
structure (smiles),measurement,setting,value
COCCCN1CCC(NC(=O)c2cc(Cl)c(N)c3c2OCC3)CC1 [PRUCALOPRIDE],Population Apoptotic (%),[1],33%
same,Population Fragmented Nuclei (%),[1],20%
same,Population Healthy Nuclei (%),[1],62%
same,Population Hoechst High Intensity Objects (%),[1],3%
same,Population Membrane Permeable-Phenotype (%),[1],0%
same,Population Mitochondria Different-Phenotype (%),[1],3%
same,Population Mitotic Cells (%),[1],66%
same,Population Normal (%),[1],96%
same,Population Pyknosed Nuclei (%),[1],16%
same,Population Tubulin-Different-Phenotype (%),[1],30%
same,Total Cell Count,[1],132
same,Population Apoptotic (%),[2],48%
same,Population Fragmented Nuclei (%),[2],31%
same,Population Healthy Nuclei (%),[2],48%
same,Population Hoechst High Intensity Objects (%),[2],4%
same,Population Membrane Permeable-Phenotype (%),[2],5%
same,Population Mitochondria Different-Phenotype (%),[2],8%
same,Population Mitotic Cells (%),[2],52%
same,Population Normal (%),[2],95%
same,Population Pyknosed Nuclei (%),[2],20%
same,Population Tubulin-Different-Phenotype (%),[2],51%
same,Total Cell Count,[2],130
same,Population Apoptotic (%),[3],30%
same,Population Fragmented Nuclei (%),[3],12%
same,Population Healthy Nuclei (%),[3],66%
same,Population Hoechst High Intensity Objects (%),[3],0%
same,Population Membrane Permeable-Phenotype (%),[3],1%
same,Population Mitochondria Different-Phenotype (%),[3],7%
same,Population Mitotic Cells (%),[3],70%
same,Population Normal (%),[3],99%
same,Population Pyknosed Nuclei (%),[3],20%
same,Population Tubulin-Different-Phenotype (%),[3],31%
same,Total Cell Count,[3],144
same,Population Apoptotic (%),[4],35%
same,Population Fragmented Nuclei (%),[4],28%
same,Population Healthy Nuclei (%),[4],46%
same,Population Hoechst High Intensity Objects (%),[4],11%
same,Population Membrane Permeable-Phenotype (%),[4],7%
same,Population Mitochondria Different-Phenotype (%),[4],3%
same,Population Mitotic Cells (%),[4],64%
same,Population Normal (%),[4],88%
same,Population Pyknosed Nuclei (%),[4],25%
same,Population Tubulin-Different-Phenotype (%),[4],55%
same,Total Cell Count,[4],153
same,Population Apoptotic (%),[5],48%
same,Population Fragmented Nuclei (%),[5],20%
same,Population Healthy Nuclei (%),[5],57%
same,Population Hoechst High Intensity Objects (%),[5],2%
same,Population Membrane Permeable-Phenotype (%),[5],0%
same,Population Mitochondria Different-Phenotype (%),[5],3%
same,Population Mitotic Cells (%),[5],51%
same,Population Normal (%),[5],97%
same,Population Pyknosed Nuclei (%),[5],21%
same,Population Tubulin-Different-Phenotype (%),[5],25%
same,Total Cell Count,[5],136
same,Population Apoptotic (%),[6],72%
same,Population Fragmented Nuclei (%),[6],36%
same,Population Healthy Nuclei (%),[6],49%
same,Population Hoechst High Intensity Objects (%),[6],7%
same,Population Membrane Permeable-Phenotype (%),[6],7%
same,Population Mitochondria Different-Phenotype (%),[6],4%
same,Population Mitotic Cells (%),[6],27%
same,Population Normal (%),[6],92%
same,Population Pyknosed Nuclei (%),[6],14%
same,Population Tubulin-Different-Phenotype (%),[6],50%
same,Total Cell Count,[6],138
same,Population Apoptotic (%),[7],63%
same,Population Fragmented Nuclei (%),[7],10%
same,Population Healthy Nuclei (%),[7],74%
same,Population Hoechst High Intensity Objects (%),[7],6%
same,Population Membrane Permeable-Phenotype (%),[7],1%
same,Population Mitochondria Different-Phenotype (%),[7],6%
same,Population Mitotic Cells (%),[7],36%
same,Population Normal (%),[7],93%
same,Population Pyknosed Nuclei (%),[7],15%
same,Population Tubulin-Different-Phenotype (%),[7],30%
same,Total Cell Count,[7],128
same,Population Apoptotic (%),[8],30%
same,Population Fragmented Nuclei (%),[8],24%
same,Population Healthy Nuclei (%),[8],57%
same,Population Hoechst High Intensity Objects (%),[8],5%
same,Population Membrane Permeable-Phenotype (%),[8],11%
same,Population Mitochondria Different-Phenotype (%),[8],3%
same,Population Mitotic Cells (%),[8],69%
same,Population Normal (%),[8],94%
same,Population Pyknosed Nuclei (%),[8],18%
same,Population Tubulin-Different-Phenotype (%),[8],56%
same,Total Cell Count,[8],148
same,Population Apoptotic (%),[9],50%
same,Population Fragmented Nuclei (%),[9],25%
same,Population Healthy Nuclei (%),[9],60%
same,Population Hoechst High Intensity Objects (%),[9],4%
same,Population Membrane Permeable-Phenotype (%),[9],2%
same,Population Mitochondria Different-Phenotype (%),[9],3%
same,Population Mitotic Cells (%),[9],50%
same,Population Normal (%),[9],95%
same,Population Pyknosed Nuclei (%),[9],14%
same,Population Tubulin-Different-Phenotype (%),[9],38%
same,Total Cell Count,[9],146
same,Population Fragmented Nuclei (%),[10],36%
same,Population Healthy Nuclei (%),[10],49%
same,Population Hoechst High Intensity Objects (%),[10],2%
same,Population Membrane Permeable-Phenotype (%),[10],3%
same,Population Mitochondria Different-Phenotype (%),[10],6%
same,Population Normal (%),[10],97%
same,Population Pyknosed Nuclei (%),[10],13%
same,Population Tubulin-Different-Phenotype (%),[10],53%
same,Total Cell Count,[10],132
same,Population Apoptotic (%),[11],64%
same,Population Fragmented Nuclei (%),[11],22%
same,Population Healthy Nuclei (%),[11],66%
same,Population Hoechst High Intensity Objects (%),[11],2%
same,Population Membrane Permeable-Phenotype (%),[11],1%
same,Population Mitochondria Different-Phenotype (%),[11],6%
same,Population Mitotic Cells (%),[11],35%
same,Population Normal (%),[11],97%
same,Population Pyknosed Nuclei (%),[11],10%
same,Population Tubulin-Different-Phenotype (%),[11],38%
same,Total Cell Count,[11],136
same,Population Apoptotic (%),[12],62%
same,Population Fragmented Nuclei (%),[12],34%
same,Population Healthy Nuclei (%),[12],48%
same,Population Hoechst High Intensity Objects (%),[12],6%
same,Population Membrane Permeable-Phenotype (%),[12],7%
same,Population Mitochondria Different-Phenotype (%),[12],7%
same,Population Mitotic Cells (%),[12],37%
same,Population Normal (%),[12],93%
same,Population Pyknosed Nuclei (%),[12],17%
same,Population Tubulin-Different-Phenotype (%),[12],57%
same,Total Cell Count,[12],146
